Bioassay records from PubChem BioAssay.
Fam108B inh: counter-screen for RBBP9 inhibitors: inhibitors of mouse Fam108B; recombinant Fam108B, FP-Rh probe fluorescence polarization; inhibition, % at 9.51 µM; actives 0.33% (n = 300,000); AID 1947;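 active = inhibition above the screen mean inhibition plus 3 SD, computed separately per campaign, cut at about 18% in these data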;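 note: inhibitors lower polarization as less probe binds the enzyme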
PME-1 primary: blocks human protein phosphatase methylesterase 1 | Q9Y570 | recombinant PME-1, FP-Rh probe fluorescence polarization | inhibition, % at 5.9 µM | actives 0.53% (n = 320,000) | AID 2130;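 active = inhibition above the campaign mean of all compounds plus 3 SD, cut at about 26% in these data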;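 note: competitive labeling of PME-1 active site by serine hydrolase directed probe; 0% = PME-1 with DMSO and 100% = wells lacking PME-1 enzyme; inhibitors block probe labeling so polarization falls and inhibition rises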
Target sequence (Q9Y570 whole entry, looked up): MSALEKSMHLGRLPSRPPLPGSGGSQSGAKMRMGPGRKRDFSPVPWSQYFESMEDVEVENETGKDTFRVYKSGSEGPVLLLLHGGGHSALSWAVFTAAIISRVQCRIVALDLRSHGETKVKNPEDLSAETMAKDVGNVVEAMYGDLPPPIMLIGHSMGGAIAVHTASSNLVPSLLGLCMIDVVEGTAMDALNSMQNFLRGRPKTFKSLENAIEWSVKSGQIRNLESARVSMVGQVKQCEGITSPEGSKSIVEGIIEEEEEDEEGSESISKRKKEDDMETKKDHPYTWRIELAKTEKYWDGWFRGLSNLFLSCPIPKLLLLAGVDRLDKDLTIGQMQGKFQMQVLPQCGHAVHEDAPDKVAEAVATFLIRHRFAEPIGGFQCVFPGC
PAD4 inh: blocks human protein arginine deiminase 4; recombinant PAD4, RCA probe fluorescence polarization; AID 485272; actives 0.41% (n = 330,000); Q9UM07; inhibition, % at 6.36 µM;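 active = percent inhibition above a cutoff equal to the mean of all tested compounds plus 3 SD, cut at about 15% in these data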;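 note: 0% = PAD4 with RCA probe and DMSO and 100% = probe without PAD4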
LYPLA1 inh: counter-screen for PME1 inhibitors: inhibitors of human LYPLA1. O75608. actives 0.16% (n = 320,000). recombinant LYPLA1, FP-Rh probe fluorescence polarization. inhibition, % at 5.9 µM. AID 2174;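 active = inhibition above the mean of all tested compounds plus 3 SD, set per campaign, cut at about 14% in these data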;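 note: inhibitors block serine hydrolase probe labeling of LYPLA1 so polarization falls; 0% = enzyme with DMSO and 100% = wells lacking LYPLA1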
Target sequence (O75608 whole entry, looked up): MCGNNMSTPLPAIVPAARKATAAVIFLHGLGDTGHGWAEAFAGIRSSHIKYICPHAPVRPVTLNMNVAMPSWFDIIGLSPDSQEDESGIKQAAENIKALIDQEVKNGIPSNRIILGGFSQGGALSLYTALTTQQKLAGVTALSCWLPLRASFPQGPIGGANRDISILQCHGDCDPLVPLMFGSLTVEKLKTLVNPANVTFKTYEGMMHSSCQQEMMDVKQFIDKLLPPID
LYPLA2 counter: blocks human lysophospholipase 2, a PME1 counter-screen | O95372 | recombinant LYPLA2, FP-Rh probe fluorescence polarization | inhibition, % at 5.9 µM | actives 0.38% (n = 320,000);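 active = inhibition above the screen-wide mean plus 3 SD, limit set per campaign, cut at about 26% in these data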;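 note: 0% = LYPLA2 with DMSO and 100% = wells lacking LYPLA2 enzyme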
RBBP9 inh: blocks human serine hydrolase RBBP9 | recombinant RBBP9, FP-Rh probe fluorescence polarization | O75884 | inhibition, % at 7.94 µM | actives 0.2% (n = 220,000);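 active = inhibition above the campaign mean of all tested compounds plus 3 SD, cut at about 14% in these data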;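 note: plate controls were DMSO wells with RBBP9 for no effect and wells lacking RBBP9 protein for full effect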
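System: RBBP9 protein / Quantity: 2.5 µM RBBP9 dispensing solution, before mixing / Also added: Serine-hydrolase probe FP-Rh, 375 nM pre-mixing / Dosing: 7.94 µM single dose, 0.794% DMSO / Timing: enzyme-compound preincubation 30 min, then probe labeling 45 min, 25 °C / Signal: FP readout at 525/598 nm / Controls: DMSO-treated enzyme wells and wells lacking RBBP9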
PAD4 confirm: confirmation of human PAD4 inhibitors | shares compounds with PAD4 inh | recombinant PAD4, RCA probe fluorescence polarization | inhibition, % at 6.36 µM | actives 28% (n = 1,200);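 active = mean inhibition across replicates above the hit cutoff set by the earlier primary screen, cut at about 15% in these data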;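 note: inhibitors block active-site labeling by the probe so polarization falls; 0% = PAD4 with probe and DMSO and 100% = probe without PAD4 enzyme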
* marks the source's active call; other numbers are inactive results; nt = not tested or not shown; + = active, no number. The list is not random: actives were taken first. Their share in the collection is about 1.3%.

SMILES	Fam108B inh	PME-1 primary	PAD4 inh	LYPLA1 inh	LYPLA2 counter	RBBP9 inh	PAD4 confirm
COc1ccc(/C=C2\SC(=S)N(CC(=O)OCC(=O)Nc3ccc(C)cc3Cl)C2=O)cc1	-3	-6	-5	0	-3	2	nt
COc1ccc(CCC(=O)OCC(=O)Nc2ccccc2OC(F)F)cc1OC	-7	-1	-15	-2	-2	-5	nt
O=c1[nH]c(Nc2ccccc2Cl)cc2ccccc12	2	10	28*	-1	3	nt	9
O=C(COC(=O)c1cc[n+]([O-])cc1)Nc1cccc(F)c1	nt	nt	-9	nt	nt	nt	nt
Cc1c(C(C)C[C@H](C)O)oc(=O)c2c1Oc1c(C)c(C(C)C[C@H](C)O)oc(=O)c1C2 (some centres not stated)	nt	2	2	1	-1	nt	nt
CC(C)n1c(O)c(N=NC(=O)CNC(=O)Cc2ccc(Cl)cc2)c2ccccc21	1	-1	3	2	5	nt	nt
CC(NC(=O)CN(C)S(=O)(=O)c1cccc2nsnc12)c1ccccc1 (configuration not stated)	5	5	4	5	6	nt	nt
Fc1ccc(C[n+]2csc3ccccc32)cc1	1	3	21*	0	2	-9	34*
Cc1cc([N+](=O)[O-])nn1CCCC(=O)Nc1ccc2c(c1)OCO2	1	6	15*	-1	2	nt	0
CC(C)NC(=O)N(C)C[C@H]1Oc2ccc(NS(=O)(=O)c3ccccc3)cc2C(=O)N([C@H](C)CO)C[C@@H]1C	nt	nt	-1	nt	nt	nt	nt
OC[C@H]1O[C@H](OC[C@H]2O[C@H](OC[C@H]3O[C@H](O[C@]4(CO)O[C@H](CO)[C@@H](O)[C@@H]4O)[C@H](O)[C@@H](O)[C@@H]3O)[C@H](O)[C@@H](O)[C@H]2O)[C@H](O)[C@@H](O)[C@H]1O	0	0	2	0	1	nt	nt
COc1cc2ccccc2cc1C(=O)NC1CCC(C)CC1 (configuration not stated)	nt	nt	16*	nt	nt	nt	4
COC(=O)c1[nH]c(=O)c2ccccc2c1O	1	0	31*	2	4	0	-14
COc1ccc(/C(N)=N/OC(=O)CC2CCCCC2)cc1	0	3	0	3	9	nt	nt
COc1ccc(-c2noc3c2-c2nc(-c4ccc(Br)cc4)sc2CC3)cc1	0	2	102*	-1	4	nt	2
COc1ccccc1N1C(=O)c2ccc(C(=O)Nc3cccc(C(C)=O)c3)cc2C1=O	-9	-12	37*	-16	13	nt	34*
CS/C(=N\S(=O)(=O)c1cccs1)NC(=O)CSc1nc2ccccc2s1	11	0	18*	-1	-3	-7	7
COc1cccc(NC(=O)CN(C)C(=O)C23CC4CC(CC(Cl)(C4)C2)C3)c1	nt	0	+	-3	-7	nt	-4
COc1ccc(OC)c(NC(=O)COC(=O)CCCN=C2NS(=O)(=O)c3ccccc32)c1	nt	nt	2	nt	nt	nt	nt
Cc1ccc(CN2C(=O)CSC2c2ccc(F)cc2)cc1 (configuration not stated)	-3	4	4	4	5	nt	nt
NS(=O)(=O)c1ccc(NC(=O)COc2ccc(S(=O)(=O)N3CCCC3)cc2)cc1	-1	3	-1	-1	2	nt	nt
Cn1cccc1/C=C1\SC(=S)N(NC(=O)c2ccccc2Cl)C1=O	2	0	18*	-1	-1	-4	2
COc1ccccc1C1CC(c2cccs2)=Nc2ccccc2S1 (configuration not stated)	-8	-7	23*	0	-1	-6	2
CC(C)OC(=O)c1cccc(-c2ccc(C=O)o2)c1	0	-6	1	-2	5	-9	nt
Cc1ccccc1NC1=C(Cl)C(=O)OC1OC(=O)c1ccccc1C (configuration not stated)	0	15	44*	-4	-7	-6	-2
SMILES	Fam108B inh	PME-1 primary	PAD4 inh	LYPLA1 inh	LYPLA2 counter	RBBP9 inh	PAD4 confirm
CN(Cc1cccc(F)c1)C(=O)c1ccc(S(=O)(=O)N2CCCCCC2)cc1	nt	nt	6	nt	nt	nt	nt
CCOc1cccc(C(c2c(C)n(C)n(-c3ccccc3)c2=O)c2c(C)n(C)n(-c3ccccc3)c2=O)c1OC	-1	2	-5	-4	-2	nt	nt
Cc1ccc(C2=Nc3ccccc3SC(c3cccc([N+](=O)[O-])c3)C2)cc1 (configuration not stated)	-6	-5	18*	1	5	-10	-6
Cc1cc(=O)n(C2CCS(=O)(=O)C2)[nH]1 (configuration not stated)	3	-3	80*	-1	-4	-10	3
CC(N)=Nc1ccc([N+](=O)[O-])cc1	0	3	-2	-1	-4	-4	nt
O=C(CCCCCCCCN1C(=O)c2ccccc2C1=O)N1CCOCC1	-1	-4	0	-1	3	-1	nt
CCOC(=O)c1c(-c2ccc(OC)cc2)csc1NC(=O)CSc1ccccc1	-4	-10	20*	-6	-16	-10	-2
COc1ccc(NC(=O)N2CCN(C(=O)C(Cc3ccc(F)cc3)NC(C)=O)CC2)cc1 (configuration not stated)	-1	10	3	-1	-3	-8	nt
Fc1ccccc1C1CC(c2ccco2)=Nc2ccccc2S1 (configuration not stated)	1	0	19*	-2	7	-6	4
COc1ccc(-c2noc(C3CCCN(C(=O)Nc4ccccc4F)C3)n2)cc1 (configuration not stated)	-4	-6	-9	1	5	1	nt
CC1=NN(c2ccc(Cl)c(C(=O)O)c2)C(=O)C1	3	-4	36*	1	3	5	-2
CCN(CC)CCC(C)OC(c1ccccc1)c1ccccc1 (configuration not stated)	6	-1	1	1	20	-4	nt
CC(=O)C1=C(c2cccc([N+](=O)[O-])c2)N(C(C)=O)n2c(C)nnc2S1	-2	-3	19*	-3	0	-12	23*
NC(N)=N/N=C/c1cc([N+](=O)[O-])ccc1O	-2	0	4	-5	-6	0	nt
N#Cc1cccc(NS(=O)(=O)c2ccccc2Cl)c1	nt	6	22*	0	3	nt	1
COc1ccc(C(=O)Nc2cc(Cl)ccc2-n2cncn2)c(OC)c1OC	nt	1	8	-1	-2	nt	nt
O=C(c1ccncc1)N1N=C(C2CC2)CC1(O)C(F)(F)F (configuration not stated)	5	10	24*	5	8	6	4
O=c1[nH]c(Nc2ccc(F)cc2)cc2ccccc12	11	11	43*	5	7	1	17*
COC(=O)c1cccc(NC(=O)CSc2nc(O)c(-c3ccccc3)c(=O)[nH]2)c1	-8	-6	18*	3	-6	1	20*
CCc1ccc(S(=O)(=O)Nc2cc(SCC(=O)O)c(O)c3ccccc23)cc1	8	12	26*	4	6	1	-4
